The source of these data is ChEMBL document CHEMBL5696442, “Discovery of type II inhibitors of TGFβ-activated kinase 1 (TAK1) and mitogen-activated protein kinase kinase kinase kinase 2 (MAP4K2)” (J Med Chem, 2015).

In data set [1] the target is T1, Dual specificity mitogen-activated protein kinase kinase 5 (Homo sapiens) (UniProt Q13163).
T1 sequence (whole entry): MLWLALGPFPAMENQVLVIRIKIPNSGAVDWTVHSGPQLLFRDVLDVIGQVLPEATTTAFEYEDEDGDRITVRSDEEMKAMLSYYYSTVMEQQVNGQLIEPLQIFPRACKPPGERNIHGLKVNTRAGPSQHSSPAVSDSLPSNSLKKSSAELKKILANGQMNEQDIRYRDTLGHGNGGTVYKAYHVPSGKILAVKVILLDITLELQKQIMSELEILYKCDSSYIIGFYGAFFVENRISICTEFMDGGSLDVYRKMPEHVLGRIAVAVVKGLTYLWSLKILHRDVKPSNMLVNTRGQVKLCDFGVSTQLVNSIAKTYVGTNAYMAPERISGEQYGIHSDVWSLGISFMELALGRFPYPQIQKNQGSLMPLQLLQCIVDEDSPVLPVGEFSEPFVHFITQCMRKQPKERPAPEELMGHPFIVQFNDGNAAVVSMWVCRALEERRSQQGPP
Nature of the data set: Inhibition of MAP2K5 Lys2 labeling site in human A-375 cells at 0.5 uM by KiNativ Profiling analysis relative to control. The data set is classed as cell-based.

Data set [2] in a line: AUC last in Swiss albino mouse at 1 mg/kg, iv measured upto 24 hrs by LC/MS/MS analysis. The data set is classed as ADME, organism-based. The note with it: in vivo. In a few lines:
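Male Swiss albino mice. […] Blood was taken into K2EDTA from three mice per time point, from 0 to 24 h. Plasma was precipitated with acetonitrile and analysed by LC/MS/MS (LLOQ 1.138 ng/mL).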

Data set [3] has as its target Serine/threonine-protein kinase Nek7 (Homo sapiens) (UniProt Q8TDX7). The experiment in a line: Inhibition of NEK7 ACT labeling site in human A-375 cells at 5 uM by KiNativ Profiling analysis relative to control. The data set is classed as cell-based.
The target of data set [4] is DNA-PK/Ku70/Ku85 (Homo sapiens) (UniProt P78527+P12956+P13010). The experiment in a line: Inhibition of DNAPK ATP labeling site harbouring EHPFLVKGGEDLR in human A-375 cells at 0.05 uM by KiNativ Profiling analysis relative to control. The data set is classed as cell-based.
Data set [5] deals with Tyrosine-protein kinase Lyn (Homo sapiens, UniProt P07948). The experiment in a line: Inhibition of LYN Lys1 labeling site in human A-375 cells at 5 uM by KiNativ Profiling analysis relative to control. The data set is classed as cell-based.
Sequence of Tyrosine-protein kinase Lyn (P07948 2-512 limits assumed): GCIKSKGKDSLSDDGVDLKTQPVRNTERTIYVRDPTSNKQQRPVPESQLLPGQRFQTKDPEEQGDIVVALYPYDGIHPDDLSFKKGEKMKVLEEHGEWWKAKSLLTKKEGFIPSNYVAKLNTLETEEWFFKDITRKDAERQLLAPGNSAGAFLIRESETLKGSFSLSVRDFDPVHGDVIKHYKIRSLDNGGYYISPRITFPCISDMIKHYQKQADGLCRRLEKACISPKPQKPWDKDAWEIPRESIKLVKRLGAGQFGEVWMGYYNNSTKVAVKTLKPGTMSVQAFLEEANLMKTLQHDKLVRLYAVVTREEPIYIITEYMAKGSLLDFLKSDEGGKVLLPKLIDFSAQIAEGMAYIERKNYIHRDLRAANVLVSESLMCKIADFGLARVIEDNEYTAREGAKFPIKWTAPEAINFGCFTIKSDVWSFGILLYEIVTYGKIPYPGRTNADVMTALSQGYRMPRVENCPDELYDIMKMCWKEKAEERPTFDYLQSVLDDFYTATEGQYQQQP
In data set [6] the target is Tyrosine-protein kinase Fer (Homo sapiens, UniProt P16591). Nature of the data set: Inhibition of FER Lys1 labeling site harbouring TSVAVKTCKEDLPQELKin human A-375 cells at 0.05 uM by KiNativ Profiling analysis relative to control. The data set is classed as cell-based.
Sequence of Tyrosine-protein kinase Fer (P16591 whole entry, looked up): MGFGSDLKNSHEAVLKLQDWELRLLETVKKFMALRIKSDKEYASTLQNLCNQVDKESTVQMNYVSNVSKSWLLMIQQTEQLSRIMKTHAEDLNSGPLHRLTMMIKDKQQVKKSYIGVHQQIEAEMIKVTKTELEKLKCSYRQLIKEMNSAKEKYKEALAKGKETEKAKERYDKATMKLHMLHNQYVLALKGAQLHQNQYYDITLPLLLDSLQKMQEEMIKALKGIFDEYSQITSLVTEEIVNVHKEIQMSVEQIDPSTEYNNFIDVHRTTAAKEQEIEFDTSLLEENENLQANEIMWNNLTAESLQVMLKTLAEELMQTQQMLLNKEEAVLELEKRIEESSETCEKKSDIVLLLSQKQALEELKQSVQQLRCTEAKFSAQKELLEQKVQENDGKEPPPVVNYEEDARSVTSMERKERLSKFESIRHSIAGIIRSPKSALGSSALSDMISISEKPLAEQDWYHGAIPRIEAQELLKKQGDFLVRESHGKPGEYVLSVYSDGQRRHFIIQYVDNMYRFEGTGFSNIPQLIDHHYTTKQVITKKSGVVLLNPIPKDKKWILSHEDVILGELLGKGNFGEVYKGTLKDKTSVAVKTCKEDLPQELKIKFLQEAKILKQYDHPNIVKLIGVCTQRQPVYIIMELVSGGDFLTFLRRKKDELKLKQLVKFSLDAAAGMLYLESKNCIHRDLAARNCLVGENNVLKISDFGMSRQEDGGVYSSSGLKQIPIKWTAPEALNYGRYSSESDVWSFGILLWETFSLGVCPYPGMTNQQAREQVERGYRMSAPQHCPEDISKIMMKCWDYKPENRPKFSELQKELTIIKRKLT
Data set [7] has as its target T2, Serine/threonine-protein kinase Nek9 (Homo sapiens) (UniProt Q8TD19).
T2 sequence (whole entry): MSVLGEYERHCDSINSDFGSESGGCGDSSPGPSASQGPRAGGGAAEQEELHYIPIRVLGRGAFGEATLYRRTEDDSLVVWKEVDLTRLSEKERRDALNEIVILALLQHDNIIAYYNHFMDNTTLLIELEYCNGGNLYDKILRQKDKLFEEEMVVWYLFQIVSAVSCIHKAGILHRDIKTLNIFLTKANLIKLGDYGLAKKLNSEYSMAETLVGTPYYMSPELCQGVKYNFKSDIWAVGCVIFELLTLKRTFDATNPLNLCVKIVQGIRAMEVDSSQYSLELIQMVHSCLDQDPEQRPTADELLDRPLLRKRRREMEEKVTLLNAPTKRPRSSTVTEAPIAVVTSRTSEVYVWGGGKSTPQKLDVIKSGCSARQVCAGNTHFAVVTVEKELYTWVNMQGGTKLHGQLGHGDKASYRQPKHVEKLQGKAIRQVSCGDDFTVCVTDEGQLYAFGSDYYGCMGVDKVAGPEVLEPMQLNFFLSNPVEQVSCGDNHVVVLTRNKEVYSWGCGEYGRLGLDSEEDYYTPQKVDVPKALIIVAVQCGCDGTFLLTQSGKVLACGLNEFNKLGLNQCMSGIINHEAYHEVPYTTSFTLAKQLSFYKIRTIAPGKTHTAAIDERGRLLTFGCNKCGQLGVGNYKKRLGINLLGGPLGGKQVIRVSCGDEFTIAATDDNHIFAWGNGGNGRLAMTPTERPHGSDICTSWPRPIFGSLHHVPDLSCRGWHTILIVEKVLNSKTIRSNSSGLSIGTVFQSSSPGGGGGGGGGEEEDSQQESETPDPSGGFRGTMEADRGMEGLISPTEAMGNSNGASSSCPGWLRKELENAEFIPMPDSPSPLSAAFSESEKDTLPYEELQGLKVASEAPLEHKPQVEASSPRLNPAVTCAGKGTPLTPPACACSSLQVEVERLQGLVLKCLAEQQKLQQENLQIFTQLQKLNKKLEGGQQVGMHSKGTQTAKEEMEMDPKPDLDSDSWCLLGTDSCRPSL
Nature of the data set: Inhibition of NEK9 ACT labeling site in human A-375 cells at 0.5 uM by KiNativ Profiling analysis relative to control. The data set is classed as cell-based.

For data set [8], the target named is Epidermal growth factor receptor (Homo sapiens) (UniProt P00533). Nature of the data set: Inhibition of EGFR ACT labeling site harbouring LLGAEEKEYHAEGGKVPIK in human A-375 cells at 0.5 uM by KiNativ Profiling analysis relative to control. The data set is classed as cell-based. The procedure, abridged: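 Live A375 melanoma cells were treated with compound at 0.5 or 5 μM, then lysed. Lysates were labeled with a lysine-reactive ATP or ADP-biotin probe. The read-out was protection of each kinase probe-labeling site from labeling, relative to control.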
Sequence of Epidermal growth factor receptor (Homo sapiens) (P00533 whole entry): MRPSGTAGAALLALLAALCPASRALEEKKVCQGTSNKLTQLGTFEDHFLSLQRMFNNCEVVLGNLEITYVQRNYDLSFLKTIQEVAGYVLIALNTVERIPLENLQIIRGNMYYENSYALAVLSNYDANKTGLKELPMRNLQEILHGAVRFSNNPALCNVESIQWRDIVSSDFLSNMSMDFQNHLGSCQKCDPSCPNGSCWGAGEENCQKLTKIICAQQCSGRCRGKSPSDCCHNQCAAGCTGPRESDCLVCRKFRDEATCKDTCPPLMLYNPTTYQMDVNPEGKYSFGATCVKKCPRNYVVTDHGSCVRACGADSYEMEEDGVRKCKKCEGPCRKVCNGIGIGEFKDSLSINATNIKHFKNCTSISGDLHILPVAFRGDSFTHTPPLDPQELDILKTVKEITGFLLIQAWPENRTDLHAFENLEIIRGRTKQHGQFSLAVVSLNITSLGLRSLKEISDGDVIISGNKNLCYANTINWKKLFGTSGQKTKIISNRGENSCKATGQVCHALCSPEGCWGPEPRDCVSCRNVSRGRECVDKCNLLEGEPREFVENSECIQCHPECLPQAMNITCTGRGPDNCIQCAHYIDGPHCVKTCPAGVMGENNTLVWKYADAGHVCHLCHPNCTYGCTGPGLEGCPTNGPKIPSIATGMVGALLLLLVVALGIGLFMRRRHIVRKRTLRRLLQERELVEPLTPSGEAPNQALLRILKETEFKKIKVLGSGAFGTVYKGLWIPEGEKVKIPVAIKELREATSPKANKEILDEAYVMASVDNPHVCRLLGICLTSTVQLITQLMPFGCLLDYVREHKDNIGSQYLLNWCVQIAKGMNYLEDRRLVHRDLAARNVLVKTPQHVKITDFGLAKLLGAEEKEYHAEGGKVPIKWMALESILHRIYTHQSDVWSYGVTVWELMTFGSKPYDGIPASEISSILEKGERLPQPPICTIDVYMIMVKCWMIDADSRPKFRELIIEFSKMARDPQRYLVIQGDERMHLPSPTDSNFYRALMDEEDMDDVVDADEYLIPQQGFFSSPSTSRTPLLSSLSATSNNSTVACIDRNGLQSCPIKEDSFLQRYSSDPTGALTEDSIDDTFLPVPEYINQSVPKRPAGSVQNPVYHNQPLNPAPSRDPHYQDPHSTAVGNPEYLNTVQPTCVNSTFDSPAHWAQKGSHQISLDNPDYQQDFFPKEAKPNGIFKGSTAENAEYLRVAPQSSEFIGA

Data set [9] addresses Cyclin-dependent kinase 8 (Homo sapiens) (UniProt P49336). The experiment in a line: Inhibition of CDK8 Lys2 labeling site in human A-375 cells at 5 uM by KiNativ Profiling analysis relative to control. The data set is classed as cell-based. In a few lines:
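Live A375 melanoma cells were treated with compound at 5 or 0.5 μM. The cells were then lysed, and the lysates were labeled with a lysine-reactive ATP or ADP-biotin acyl probe (KiNativ). Inhibition is the compound's protection of each kinase labeling-site peptide from probe labeling, relative to untreated control.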

The target in data set [10] is T3, Scaffold protein ILK (Homo sapiens) (UniProt Q13418).
T3 sequence (whole entry): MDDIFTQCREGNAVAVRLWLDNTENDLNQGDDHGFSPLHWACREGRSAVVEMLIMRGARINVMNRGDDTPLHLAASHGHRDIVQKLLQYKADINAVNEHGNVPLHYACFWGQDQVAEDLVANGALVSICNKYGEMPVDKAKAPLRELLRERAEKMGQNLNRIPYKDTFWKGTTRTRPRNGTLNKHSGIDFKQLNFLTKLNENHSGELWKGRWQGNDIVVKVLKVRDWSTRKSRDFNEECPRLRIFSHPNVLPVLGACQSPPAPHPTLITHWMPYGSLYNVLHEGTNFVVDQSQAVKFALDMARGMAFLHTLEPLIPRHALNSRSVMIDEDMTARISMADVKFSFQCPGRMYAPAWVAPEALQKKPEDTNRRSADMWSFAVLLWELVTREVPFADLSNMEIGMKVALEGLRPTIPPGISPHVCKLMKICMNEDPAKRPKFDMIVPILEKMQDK
The experiment in a line: Inhibition of ILK Lys1 labeling site in human A-375 cells at 0.5 uM by KiNativ Profiling analysis relative to control. The data set is classed as cell-based.

One may read the inhibition as the change of the read-out against control, counted positive when it falls.

Sequence of Cyclin-dependent kinase 8 (Homo sapiens) (P49336 whole entry): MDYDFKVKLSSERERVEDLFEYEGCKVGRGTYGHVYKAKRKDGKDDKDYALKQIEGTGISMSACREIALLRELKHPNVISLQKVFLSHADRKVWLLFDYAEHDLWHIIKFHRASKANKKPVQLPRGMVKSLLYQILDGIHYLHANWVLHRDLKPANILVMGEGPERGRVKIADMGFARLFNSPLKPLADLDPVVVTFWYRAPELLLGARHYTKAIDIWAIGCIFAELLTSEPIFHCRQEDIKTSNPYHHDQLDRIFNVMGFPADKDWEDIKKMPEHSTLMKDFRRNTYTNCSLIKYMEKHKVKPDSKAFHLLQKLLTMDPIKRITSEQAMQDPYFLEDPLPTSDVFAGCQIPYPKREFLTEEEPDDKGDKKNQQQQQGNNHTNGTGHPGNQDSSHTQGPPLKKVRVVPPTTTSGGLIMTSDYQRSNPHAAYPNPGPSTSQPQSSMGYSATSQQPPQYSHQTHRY
Sequence of Serine/threonine-protein kinase Nek7 (Homo sapiens) (Q8TDX7 whole entry, looked up): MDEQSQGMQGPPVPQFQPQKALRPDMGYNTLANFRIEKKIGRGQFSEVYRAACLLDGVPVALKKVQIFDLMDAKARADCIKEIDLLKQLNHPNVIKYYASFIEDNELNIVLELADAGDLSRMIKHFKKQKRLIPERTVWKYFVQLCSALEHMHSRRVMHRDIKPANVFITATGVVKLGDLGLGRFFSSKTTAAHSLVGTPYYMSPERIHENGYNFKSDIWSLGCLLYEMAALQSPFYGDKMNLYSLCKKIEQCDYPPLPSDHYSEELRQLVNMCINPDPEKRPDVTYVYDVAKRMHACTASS

For `CCN1CCN(Cc2ccc(NC(=O)c3ccc(C)c(/C=C/c4cnc5[nH]ccc5c4OC)c3)cc2C(F)(F)F)CC1`, the inhibition in data set [1] is 26.1%; in data set [3], -6.2%; in data set [4] it was 9.9%; in data set [5] it was > 95%; in [6] it was 2.6%; in data set [7], -3.8%. Besides, the inhibition in [8] is -0.5%; in [9], 16.9%; in data set [10], -1.2%. This compound yielded an AUClast in [2] of 403 ng·h/mL.

For the compound `CCN1CCN(Cc2ccc(NC(=O)c3ccc(C)c(Oc4ccnc5[nH]ccc45)c3)cc2C(F)(F)F)CC1`, the inhibition is 16.2% in data set [1]; -3.5% in data set [3]; -9.3% in [4]; > 95% in data set [5]; 64.6% in data set [6]; -2.4% in data set [7]. Besides, the results for the inhibition in [8], in [9] and in data set [10] were 4.8%, 18% and 4.9%, respectively. In [2], this compound had an AUClast of 195 ng·h/mL.
